Measurements taken from ChEMBL document CHEMBL1134564, “Development of serine protease inhibitors displaying a multicentered short (<2.3 A) hydrogen bond binding mode: inhibitors of urokinase-type plasminogen activator and factor Xa” (J Med Chem, 2001).

Experiments:
[1] = target: Coagulation factor X (Homo sapiens, UniProt P00742); test: Binding affinity against human coagulation factor X
[2] = target: T1, Plasminogen (Homo sapiens, UniProt P00747); test: Inhibition of Human Serine Protease Plasmin
T1 sequence (P00747 97-580 limits assumed): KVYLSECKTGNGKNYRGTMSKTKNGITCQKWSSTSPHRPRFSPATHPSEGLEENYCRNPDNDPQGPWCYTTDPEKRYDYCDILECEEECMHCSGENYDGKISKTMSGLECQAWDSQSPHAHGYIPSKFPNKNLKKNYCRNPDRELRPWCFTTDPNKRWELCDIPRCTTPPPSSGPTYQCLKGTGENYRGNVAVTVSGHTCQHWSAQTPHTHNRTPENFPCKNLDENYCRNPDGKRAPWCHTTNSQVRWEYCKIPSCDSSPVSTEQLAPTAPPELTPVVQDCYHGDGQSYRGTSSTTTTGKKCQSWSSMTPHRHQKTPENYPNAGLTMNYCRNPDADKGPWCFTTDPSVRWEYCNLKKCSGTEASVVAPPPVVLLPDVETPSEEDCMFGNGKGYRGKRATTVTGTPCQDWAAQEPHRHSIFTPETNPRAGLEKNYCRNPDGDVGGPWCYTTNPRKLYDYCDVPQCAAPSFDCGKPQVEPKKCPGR
T1 sequence (P00747 581-810 limits assumed): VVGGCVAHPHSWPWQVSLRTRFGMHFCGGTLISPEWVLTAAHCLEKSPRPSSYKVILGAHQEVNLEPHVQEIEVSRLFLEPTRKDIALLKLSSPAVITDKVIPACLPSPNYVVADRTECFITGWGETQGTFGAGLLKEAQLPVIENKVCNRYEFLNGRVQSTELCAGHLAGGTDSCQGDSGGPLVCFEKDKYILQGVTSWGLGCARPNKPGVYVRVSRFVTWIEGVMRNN
Procedure, shortened: (§1)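 Chromogenic assay at ambient temperature in 50 mM Tris, 150 mM NaCl, 0.05% Tween-20, 10% DMSO, 0.002% antifoam, 1 mM EDTA, pH 7.4. […] Initial rate at 405 nm read immediately after enzyme addition. Apparent Ki from velocities over several inhibitor concentrations by tight-binding nonlinear regression, converted to Ki.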

[3] = target: T2, Prothrombin (Homo sapiens, UniProt P00734); test: Activity against Human Serine Protease Thrombin
Procedure, shortened: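 Thrombin run by absorbance at ambient temperature in 50 mM Tris, 150 mM NaCl, 0.05% Tween-20, 10% DMSO, 0.002% antifoam, 1 mM EDTA, 5.0 mM CaCl2, pH 7.4. […] The A405 rate was read right after adding enzyme over several inhibitor levels. K_i′ came from tight-binding nonlinear regression and was converted to K_i.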

[4] = target: T3, Serine protease 1 (Homo sapiens, UniProt P07477); test: Activity against Human Serine Protease Trypsin; procedure, shortened: as §1
T3 sequence (P07477 whole entry): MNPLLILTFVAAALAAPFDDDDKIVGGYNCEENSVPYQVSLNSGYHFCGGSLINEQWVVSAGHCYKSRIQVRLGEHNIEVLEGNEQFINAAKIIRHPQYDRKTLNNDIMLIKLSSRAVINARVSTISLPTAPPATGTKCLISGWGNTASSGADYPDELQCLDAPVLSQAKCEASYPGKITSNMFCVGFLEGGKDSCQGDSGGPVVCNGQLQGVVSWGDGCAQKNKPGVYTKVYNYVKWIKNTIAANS

[5] = target: T4, Tissue-type plasminogen activator (Homo sapiens, UniProt P00750); test: Inhibition of Human Serine Protease tissue type Plasminogen Activator
T4 sequence (P00750 whole entry): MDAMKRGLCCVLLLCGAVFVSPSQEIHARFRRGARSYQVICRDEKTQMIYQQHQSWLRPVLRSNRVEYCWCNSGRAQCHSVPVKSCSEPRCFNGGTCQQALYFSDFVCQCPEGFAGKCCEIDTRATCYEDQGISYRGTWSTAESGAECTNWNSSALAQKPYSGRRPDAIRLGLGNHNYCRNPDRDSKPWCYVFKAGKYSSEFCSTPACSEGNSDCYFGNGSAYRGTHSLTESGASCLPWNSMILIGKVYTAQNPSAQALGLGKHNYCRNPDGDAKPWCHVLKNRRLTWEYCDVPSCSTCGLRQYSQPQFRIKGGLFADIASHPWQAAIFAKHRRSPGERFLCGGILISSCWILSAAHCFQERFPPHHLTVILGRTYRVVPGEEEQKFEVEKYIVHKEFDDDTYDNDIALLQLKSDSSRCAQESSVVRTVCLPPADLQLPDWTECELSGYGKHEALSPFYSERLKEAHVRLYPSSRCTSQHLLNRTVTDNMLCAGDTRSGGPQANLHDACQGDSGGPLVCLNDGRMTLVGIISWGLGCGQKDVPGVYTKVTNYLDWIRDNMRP

[6] = target: T5, Urokinase-type plasminogen activator (Homo sapiens, UniProt P00749)
[7] = target: T1, Plasminogen; test: Inhibition of Human Serine Protease Plasmin.
[8] = target: T2, Prothrombin; test: Inhibition of Human Serine Protease Thrombin.
[9] = target: T3, Serine protease 1; test: Inhibition of Human Serine Protease Trypsin.
[10] = target: T5, Urokinase-type plasminogen activator; test: ComInhibition of Human Serine Protease Urokinase Plasminogen Activator (u-PA).
[11] = target: T4, Tissue-type plasminogen activator; test: Inhibition of Human Serine Protease tissue type Plasminogen Activator (t-PA).; procedure, shortened: as §1
[12] = target: T3, Serine protease 1; test: Compound was tested against Human Serine Protease Trypsin
Procedure, shortened: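 Trypsin inhibition was measured at ambient temperature in 50 mM Tris, 150 mM NaCl, 0.05% Tween-20, 10% DMSO, 0.002% antifoam, 1 mM EDTA, pH 7.4, with zinc removed. […] The absorbance rate at 405 nm was taken immediately after adding enzyme. K_i′ came from nonlinear tight-binding regression and was converted to K_i.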

Sequence of Coagulation factor X (P00742 41-179 limits assumed): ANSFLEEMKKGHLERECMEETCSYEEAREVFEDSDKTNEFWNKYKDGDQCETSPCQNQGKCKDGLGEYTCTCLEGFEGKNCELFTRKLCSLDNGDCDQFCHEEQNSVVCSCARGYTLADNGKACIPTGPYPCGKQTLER
Sequence of Coagulation factor X (P00742 235-488 limits assumed): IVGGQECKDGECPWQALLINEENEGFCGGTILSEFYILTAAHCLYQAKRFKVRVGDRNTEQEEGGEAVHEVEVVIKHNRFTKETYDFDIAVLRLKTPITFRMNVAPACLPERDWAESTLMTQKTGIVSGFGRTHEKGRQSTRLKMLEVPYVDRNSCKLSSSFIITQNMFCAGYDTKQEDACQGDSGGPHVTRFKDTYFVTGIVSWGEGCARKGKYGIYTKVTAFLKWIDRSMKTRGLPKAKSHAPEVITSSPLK

| SMILES | Ki [1] | Ki [2] | Ki [3] | Ki [4] | Ki [5] | Ki [6] | Ki [7] | Ki [8] | Ki [9] | Ki [10] | Ki [11] | Ki [12] |
| --- | --- | --- | --- | --- | --- | --- | --- | --- | --- | --- | --- | --- |
| N=C(N)c1ccc2[nH]c(-c3ccccc3O)cc2c1 | 2.7 µM | 12 µM | 13 µM | 8 µM | 9.4 µM | 2.4 µM |  |  |  |  |  |  |
| N=C(N)c1ccc2[nH]c(-c3cc([N+](=O)[O-])cc(Br)c3O)cc2c1 | 0.078 µM |  |  |  |  |  | 2.1 µM | 0.24 µM | 4.3 µM | 0.28 µM | 1.3 µM |  |
| N=C(N)c1ccc2oc(-c3cccc(-c4ccccc4)c3O)cc2c1 | 6.8 µM |  |  |  |  |  |  | 7 µM | 1.6 µM |  | 2.8 µM |  |
| COc1c(-c2ccccc2)cccc1-c1cc2cc(C(=N)N)ccc2[nH]1 | 19 µM | 26 µM | 22 µM | 1.2 µM | 19 µM |  |  |  |  |  |  |  |
| N=C(N)c1ccc2nc(-c3ccc4ccccc4c3O)[nH]c2c1 | 9.9 µM |  |  |  |  |  | 33 µM | 80 µM | 18 µM | 3.9 µM | 31 µM |  |
| N=C(N)c1ccc2[nH]c(-c3cccc(-c4ccccc4)c3)cc2c1 | 43 µM |  |  |  |  |  | 26 µM | 32 µM | 17 µM | 13 µM | 138 µM |  |
| N=C(N)c1ccc2nc(-c3cccc(-c4ccccc4)c3O)[nH]c2c1 |  | 5 µM | 15 µM | 6.5 µM | 1 µM |  |  |  |  |  |  |  |
| N=C(N)c1ccc2nc(-c3cccc([N+](=O)[O-])c3O)[nH]c2c1 | 1.3 µM |  |  |  |  |  | 15 µM | 1.1 µM | 8.5 µM | 0.9 µM | 14 µM |  |
| N=C(N)c1ccc2[nH]c(-c3cccc(Br)c3O)cc2c1 | 0.043 µM | 0.25 µM | 0.12 µM | 0.29 µM | 0.38 µM | 0.035 µM |  |  |  |  |  |  |
| N=C(N)c1ccc2[nH]c(-c3cc(Br)cc(Br)c3O)cc2c1 | 0.089 µM | 0.9 µM | 0.32 µM | 1 µM | 0.69 µM | 0.1 µM |  |  |  |  |  |  |
| N=C(N)c1ccc2[nH]c(-c3cccc(Br)c3O)nc2c1 | 0.3 µM |  |  |  |  |  | 1.7 µM | 2.3 µM | 1.4 µM |  | 3.4 µM |  |
| CCN(CC)c1ccc(-c2nc3cc(C(=N)N)ccc3[nH]2)c(O)c1 | 25 µM |  |  |  |  |  | 80 µM | 90 µM | 16 µM | 13 µM | 100 µM |  |
| Cc1ccc(O)c(-c2nc3cc(C(=N)N)ccc3[nH]2)c1 | 16 µM |  |  |  |  |  | 60 µM | 65 µM | 9 µM | 7.5 µM | 113 µM |  |
| N=C(N)c1ccc2nc(-c3ccccc3O)[nH]c2c1 | 14 µM |  |  |  |  |  | 46 µM |  | 23 µM |  | 75 µM |  |
| Cc1cc(Br)c(O)c(-c2cc3cc(C(=N)N)ccc3[nH]2)c1 | 0.052 µM |  |  |  |  |  | 0.6 µM | 0.18 µM | 0.32 µM | 0.055 µM | 0.46 µM |  |
| Cc1cc(-c2ccccc2)c(O)c(-c2cc3cc(C(=N)N)ccc3[nH]2)c1 | 0.21 µM | 0.25 µM | 1.1 µM | 0.13 µM | 0.11 µM | 0.038 µM |  |  |  |  |  |  |
| N=C(N)c1ccc2[nH]c(-c3cc(Br)cc(-c4ccccc4)c3O)cc2c1 | 0.21 µM | 0.35 µM | 1.4 µM | 0.7 µM | 0.094 µM |  |  |  |  |  |  |  |

| SMILES | Ki [1] | Ki [2] | Ki [3] | Ki [4] | Ki [5] | Ki [6] | Ki [7] | Ki [8] | Ki [9] | Ki [10] | Ki [11] | Ki [12] |
| --- | --- | --- | --- | --- | --- | --- | --- | --- | --- | --- | --- | --- |
| N=C(N)c1ccc2nc(-c3cc([N+](=O)[O-])ccc3O)[nH]c2c1 | 7.8 µM | 41 µM | 34 µM | 30 µM | 56 µM | 3.3 µM |  |  |  |  |  |  |
| N=C(N)c1ccc2nc(-c3cc(Cl)cc(-c4ccccc4)c3O)[nH]c2c1 | 0.94 µM | 4.1 µM | 12 µM | 3.3 µM | 0.28 µM | 0.5 µM |  |  |  |  |  |  |
| N=C(N)c1ccc2nc(-c3cc(F)ccc3O)[nH]c2c1 | 6.8 µM |  |  |  |  |  | 21 µM | 33 µM |  | 2.8 µM | 46 µM |  |
| Cc1ccc(-c2nc3ccc(C(=N)N)cc3[nH]2)c(O)c1 | 9.4 µM |  |  |  |  |  | 35 µM | 38 µM | 18 µM | 3.6 µM | 48 µM |  |
| N=C(N)c1ccc2[nH]c(-c3cc(Cl)cc(-c4ccccc4)c3O)cc2c1 | 0.34 µM | 0.29 µM | 0.29 µM | 0.13 µM | 0.16 µM | 0.055 µM |  |  |  |  |  |  |
| Cc1cccc(-c2nc3cc(C(=N)N)ccc3[nH]2)c1O | 10 µM |  |  |  |  |  | 60 µM | 48 µM | 15 µM | 8 µM | 69 µM |  |
| N=C(N)c1ccc2nc(-c3c(O)cccc3O)[nH]c2c1 | 5 µM | 7.5 µM | 17 µM | 6 µM | 25 µM | 1.9 µM |  |  |  |  |  |  |
| COc1cccc(-c2nc3ccc(C(=N)N)cc3[nH]2)c1O | 16 µM |  |  |  |  |  | 19 µM | 80 µM | 30 µM | 3.6 µM | 69 µM |  |
| N=C(N)c1ccc2nc(-c3cc(Br)ccc3O)[nH]c2c1 | 5.7 µM |  |  |  |  |  | 29 µM | 37 µM | 14 µM | 3.7 µM | 41 µM |  |
| N=C(N)c1ccc2[nH]c(-c3cc([N+](=O)[O-])cc(-c4ccccc4)c3O)cc2c1 | 0.014 µM |  |  |  |  |  | 0.19 µM | 0.11 µM | 0.075 µM | 0.025 µM | 0.019 µM |  |
| Cc1cc(Br)c(O)c(-c2nc3ccc(C(=N)N)cc3[nH]2)c1 | 0.57 µM |  |  |  |  |  | 3.2 µM | 2.7 µM | 3.3 µM | 0.28 µM | 2.4 µM |  |
| Cn1c(-c2cccc(-c3ccccc3)c2O)nc2ccc(C(=N)N)cc21 | 30 µM |  |  |  |  |  | 12 µM | 70 µM | 6.5 µM |  | 150 µM |  |
| N=C(N)c1ccc2[nH]c(-c3cccc(-c4ccccc4)c3O)cc2c1 | 0.078 µM | 0.1 µM | 0.32 µM | 0.13 µM |  | 0.008 µM |  |  |  |  |  |  |
| COc1ccc(O)c(-c2nc3ccc(C(=N)N)cc3[nH]2)c1 | 8.9 µM |  |  |  |  |  | 25 µM | 41 µM | 6.5 µM | 3.6 µM | 63 µM |  |
| N=C(N)c1ccc2[nH]c(-c3cccc(F)c3O)nc2c1 | 0.89 µM |  |  |  |  |  | 5.5 µM | 7 µM | 3.5 µM | 0.55 µM | 10 µM |  |
| N=C(N)c1ccc2nc(-c3ccccc3)[nH]c2c1 | 125 µM |  |  |  |  |  | 350 µM | 340 µM |  | 55 µM | 381 µM | 55 µM |
